{"data": "Assay results pooled from the literature", "HMGCR": "3-hydroxy-3-methylglutaryl-coenzyme A reductase (HMGCR, Homo sapiens, UniProt P04035)", "CDK7 with cyclin H": "Cyclin-dependent kinase 7, with cyclin H (CDK7, Homo sapiens, UniProt P50613)", "F2": "Prothrombin (F2, Homo sapiens, UniProt P00734)", "PDE4D": "3',5'-cyclic-AMP phosphodiesterase 4D (PDE4D, Homo sapiens, UniProt Q08499)", "note": "Compare with care: the assays were run in different laboratories."}
{"Structure (SMILES)": "COCc1c(-c2cc3cc(C)cc(OC)c3s2)c2c(N)ncnn2c1CN1CCNC(=O)C1", "target": "HMGCR", "read-out": "enzyme activity", "action": "inhibitor", "concentration": "10 µM", "inhibition": "1%"}
{"Structure (SMILES)": "C#Cc1n[nH]c2c(-c3cn([C@@H](C)c4ccccn4)c(=O)[nH]c3=O)cc(F)cc12", "target": "Serine/threonine-protein kinase PAK 2 (PAK2, Homo sapiens, UniProt Q13177)", "read-out": "enzyme activity", "action": "inhibitor", "concentration": "0.1 µM", "inhibition": "4.1%"}
{"Structure (SMILES)": "CC(C)(C)[C@]1(O)CC2OC(=O)CC23C(=O)OC2OC(=O)[C@H](O)C231 (stereo partly drawn)", "target": "CDK7 with cyclin H", "read-out": "enzyme activity", "action": "inhibitor", "technique": "ADP detection", "concentration": "10 µM", "inhibition": "2.1%"}
{"Structure (SMILES)": "O=C(Nc1ccc2c(c1)B(O)OC2)c1cccc(OCc2ccc(Cl)cc2)c1", "target": "F2", "read-out": "enzyme activity", "action": "inhibitor", "concentration": "50 µM", "inhibition": "13.7%"}
{"Structure (SMILES)": "c1ccc(C(NCCNC(c2ccccc2)c2ccccc2)c2ccccc2)cc1", "target": "HMGCR", "read-out": "enzyme activity", "action": "inhibitor", "concentration": "10 µM", "inhibition": "-2%"}
{"Structure (SMILES)": "CCN(CC)CCCC[C@H](NC(=O)[C@H](CC(C)C)NC(=O)[C@H](C)NC(=O)[C@H](Cc1ccccc1)NC(=O)c1ccc(C(C)(C)C)cc1)C(=O)N[C@@H](CO)C(=O)OC", "target": "Prostaglandin E2 receptor EP4 subtype (PTGER4, Homo sapiens, UniProt P35408)", "read-out": "ligand displacement", "technique": "radioligand", "concentration": "10 µM", "inhibition": "5%"}
{"Structure (SMILES)": "COc1c(-c2ccc3c(c2)OCO3)oc2c(ccc3occc32)c1=O", "target": "CDK7 with cyclin H", "read-out": "enzyme activity", "action": "inhibitor", "technique": "ADP detection", "concentration": "10 µM", "inhibition": "30.4%"}
{"Structure (SMILES)": "O=c1c(O[C@@H]2O[C@H](CO)[C@@H](O)[C@H](O)[C@H]2O)c(-c2ccc(O)cc2)oc2cc(O)cc(O)c12", "target": "PDE4D", "read-out": "enzyme activity", "action": "inhibitor", "technique": "radiometric", "concentration": "50 µM", "inhibition": "20.2%"}
{"Structure (SMILES)": "C[C@@H]1CCO[C@H]2Cn3cc(C(=O)NCc4ccc(F)cc4F)c(=O)c(O)c3C(=O)N12", "target": "Gag-Pol polyprotein, integrase (gag-pol, Human immunodeficiency virus type 1 group M subtype B, UniProt P04585)", "read-out": "enzyme activity", "action": "inhibitor", "concentration": "50 nM", "inhibition": "> 50%"}
{"Structure (SMILES)": "O=C(Nc1cccnn1)N1CCN([C@@H]2CCOc3cc(C(F)(F)F)ccc32)CC1", "target": "PDE4D", "read-out": "enzyme activity", "action": "inhibitor", "concentration": "20 µM", "inhibition": "1%"}
{"Structure (SMILES)": "C=C[C@H]1CN2CC[C@H]1C[C@H]2[C@H](O)c1ccnc2ccccc12", "target": "CDK7 with cyclin H", "read-out": "enzyme activity", "action": "inhibitor", "technique": "ADP detection", "concentration": "10 µM", "inhibition": "-25.5%"}
{"Structure (SMILES)": "COc1cc2c3c(c1OC)-c1cc4c(cc1CC3N(C)CC2)OCO4 (racemic)", "target": "5-hydroxytryptamine receptor 1B (HTR1B, Homo sapiens, UniProt P28222)", "read-out": "ligand displacement", "technique": "radioligand", "concentration": "10 µM", "inhibition": "100%"}
{"Structure (SMILES)": "C=CCc1ccc(O)c(-c2cc(CC=C)ccc2O)c1", "target": "PDE4D", "read-out": "enzyme activity", "action": "inhibitor", "technique": "radiometric", "concentration": "50 µM", "inhibition": "42.7%"}
{"Structure (SMILES)": "COc1cc(Nc2ncc(F)c(Nc3ccc4c(n3)NC(=O)C(C)(C)O4)n2)cc(OC)c1OC", "target": "Mitogen-activated protein kinase 7 (MAPK7, Homo sapiens, UniProt Q13164)", "read-out": "binding", "technique": "competition with immobilised ligand", "concentration": "10 µM", "inhibition": "19%"}
{"Structure (SMILES)": "C[C@H](C(=O)N[C@H]1COc2ccccc2[C@@H]1S(C)(=O)=O)c1ccc(F)cc1", "target": "Protein phosphatase 3 catalytic subunit alpha (PPP3CA, Homo sapiens, UniProt Q08209)", "read-out": "enzyme activity", "action": "inhibitor", "concentration": "10 µM", "inhibition": "8%"}
{"Structure (SMILES)": "Cc1cc(O)c2c(c1)C(=O)c1cc(O)cc(O)c1C2=O", "target": "PDE4D", "read-out": "enzyme activity", "action": "inhibitor", "technique": "radiometric", "concentration": "50 µM", "inhibition": "45.4%"}
{"Structure (SMILES)": "Cn1cc(-c2cccc(N3CCc4c(sc5c4CC(C)(C)C5)C3=O)c2CO)cc(Nc2ccncn2)c1=O", "target": "Protein kinase C gamma type (PRKCG, Homo sapiens, UniProt P05129)", "read-out": "enzyme activity", "action": "inhibitor", "concentration": "1 µM", "inhibition": "-1%"}
{"Structure (SMILES)": "O=C(/C=C/c1ccc(O)cc1)c1ccc(O)cc1O", "target": "PDE4D", "read-out": "enzyme activity", "action": "inhibitor", "technique": "radiometric", "concentration": "5 µM", "inhibition": "-6.18%"}
{"Structure (SMILES)": "C[C@@H]1CC[C@@]2(NC1)O[C@H]1C[C@H]3[C@@H]4CC=C5C[C@@H](O)CC[C@]5(C)[C@H]4CC[C@]3(C)[C@H]1[C@@H]2C", "target": "CDK7 with cyclin H", "read-out": "enzyme activity", "action": "inhibitor", "technique": "ADP detection", "concentration": "10 µM", "inhibition": "22.4%"}
{"Structure (SMILES)": "COc1ccc(-c2coc3cc(O)ccc3c2=O)cc1", "target": "PDE4D", "read-out": "enzyme activity", "action": "inhibitor", "technique": "radiometric", "concentration": "50 µM", "inhibition": "5.54%"}
{"Structure (SMILES)": "CN1CCc2cc3c(cc2[C@H]1[C@@H]1OC(=O)c2c1ccc1c2OCO1)OCO3", "target": "CDK7 with cyclin H", "read-out": "enzyme activity", "action": "inhibitor", "technique": "ADP detection", "concentration": "10 µM", "inhibition": "22%"}
{"Structure (SMILES)": "O=c1c(O)c(-c2ccc(O)c(O)c2)oc2cc(O)cc(O)c12", "target": "PDE4D", "read-out": "enzyme activity", "action": "inhibitor", "technique": "radiometric", "concentration": "50 µM", "inhibition": "100%"}
{"Structure (SMILES)": "N=C(N)Nc1ccc(C(=O)Nc2ccc3c(c2)B(O)OC3)cc1", "target": "F2", "read-out": "enzyme activity", "action": "inhibitor", "concentration": "50 µM", "inhibition": "10.7%"}
{"Structure (SMILES)": "COc1cc2c(cc1OC)[C@@]13CCN4CC5=CCO[C@H]6CC(=O)N2[C@H]1[C@H]6[C@H]5C[C@H]43", "target": "CDK7 with cyclin H", "read-out": "enzyme activity", "action": "inhibitor", "technique": "ADP detection", "concentration": "10 µM", "inhibition": "28.4%"}
{"Structure (SMILES)": "C=CCc1ccc(O)c(-c2ccc(O)c(CC=C)c2)c1", "target": "PDE4D", "read-out": "enzyme activity", "action": "inhibitor", "technique": "radiometric", "concentration": "50 µM", "inhibition": "25.6%"}
{"Structure (SMILES)": "COc1c2ccoc2cc2oc(=O)ccc12", "target": "CDK7 with cyclin H", "read-out": "enzyme activity", "action": "inhibitor", "technique": "ADP detection", "concentration": "10 µM", "inhibition": "-13.6%"}
{"Structure (SMILES)": "COC(=O)c1cc(O)c(O)c(O)c1", "target": "PDE4D", "read-out": "enzyme activity", "action": "inhibitor", "technique": "radiometric", "concentration": "50 µM", "inhibition": "-5.1%"}
